Reference: ChEMBL document CHEMBL1122201, “Carboxyimamidate, a low-molecular-weight polyelectrolyte with antitumor properties and low toxicity” (1982)
Several values for one entry are separate records, joined by “and”; a condition that tells them apart may be missing. Equal values may be shown once.

Tests used:
[1] = tested on: Mus musculus; assay: Proportion of survivors was determined on the 60th day at a dose of 62-75 mg/kg/day; format: functional
Procedure, shortened: (§1)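 Lewis lung carcinoma model in mice, groups of 10. Dosing daily on days 1-5, 1-8 or 1-10, ip or subcutaneous. Dose ranges pooled from nine independent experiments run at different levels. ILS is the percent increase in mean life span, excluding cures, over the mean of 3 or 4 untreated control groups of 10. Survivors scored at day 60.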

[2] = organism: Mus musculus; assay: Tumor weight inhibition against EMT6 mammary carcinoma cells
[3] = tested on: Mus musculus; assay: Percent increase of mean life span of treated groups relative to the mean of the untreated control groups in the subcutaneous Lewis Lung Carcinoma model at a dose of 500-600 (mg/kg)/day; format: functional; procedure, shortened: as §1
[4] = tested on: Mus musculus; assay: Proportion of survivors was determined on the 60th day at a dose of 300-400 (mg/kg)/day; format: functional; procedure, shortened: as §1
[5] = tested on: Mus musculus; assay: Proportion of survivors was determined on the 60th day at a dose of 2400-2512 (mg/kg)/day; format: functional; procedure, shortened: as §1
[6] = tested on: Mus musculus; assay: Percent increase of mean life span of treated groups relative to the mean of the untreated control groups in the subcutaneous Lewis Lung Carcinoma model at a dose of 2400-2512 (mg/kg)/day; format: functional; procedure, shortened: as §1
[7] = organism: Mus musculus; assay: Increase in mean life span was measured against Madison 109 lung carcinoma cells; format: functional, M109
Procedure, shortened: (§2)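 Tumor brei, 10%, 0.5 mL, implanted sc in groups of 10 mice: CD2F1 for Nettesheim and Madison, B6D2F1 for M5076. M5076 also implanted ip with the same inoculum; Madison im at 0.2 mL. Drug given ip in saline, 0.5 mL/mouse, at or below the maximally tolerated dose. ILS excludes long-term survivors. Animals held 60 days; t test.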

[8] = organism: Rattus norvegicus; assay: Increase in mean life span was measured against Walker carcinosarcoma cells
[9] = tested on: Mus musculus; assay: Ratio of mean tumor volume of treated groups to that of the mean of total untreated controls in the subcutaneous Lewis Lung Carcinoma model at a dose of 2400-2512 (mg/kg)/day; format: functional
Procedure, shortened: (§3)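 Mice bearing sc Lewis lung carcinoma (groups of 10) received the saline-dissolved agent daily on days 1-5, 1-8 or 1-10, ip or sc. Perpendicular tumor diameters were measured with vernier calipers on day 14, and volume was taken as 0.5 × length × width². T/C is treated mean volume over the mean of all untreated controls (3-4 groups of 10), pooled across experiments as mean ± SE.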

[10] = organism: Mus musculus; assay: Increase in mean life span was measured against ADJ-PC6 plasmacytoma cells; format: functional
Procedure, shortened: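 10^6 Trypan blue-excluding cells implanted ip (P815 sc) in groups of 10 mice: B6D2F1 for L5178Y and P815, BALB/c for ADJ-PC6, C3H for Gardner. Drug given ip in sterile saline, 0.5 mL/mouse, at or below the maximally tolerated dose for the schedule. ILS excludes long-term tumor-free survivors. Animals held 60 days; Student's t test against untreated controls.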

[11] = organism: Mus musculus; assay: Increase in mean life span was measured against B16 melanoma cells; format: functional
[12] = organism: Mus musculus; assay: Tumor weight inhibition against M5076 ovarian tumor
[13] = organism: Mus musculus; assay: Increase in mean life span was measured against Nettesheim lung carcinoma cells; format: functional; procedure, shortened: as §2
[14] = tested on: Mus musculus; assay: Average proportion of total treated mice without palpable tumors was determined in the subcutaneous Lewis Lung Carcinoma model at a dose of 300-400 (mg/kg)/day; format: functional
Procedure, shortened: (§4)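 Sc-implanted Lewis lung carcinoma in mice, groups of 10. Agent dissolved in sterile saline and given daily on days 1-5, 1-8 or 1-10, ip or sc (0.5 mL/mouse). Each experiment had 3 or 4 untreated control groups of 10. The read-out was the average proportion of treated mice without palpable tumor on day 14, pooled over independent experiments as mean ± SE.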

[15] = tested on: Walker carcinosarcoma 256 (Rattus norvegicus); assay: Tumor weight inhibition Walker carcinosarcoma cells against
[16] = organism: Mus musculus; assay: Increase in mean life span was measured against M5076 ovarian tumor; format: functional; procedure, shortened: as §2
[17] = tested on: Mus musculus; assay: Proportion of survivors was determined on the 60th day at a dose of 900-1000 mg/kg/day; format: functional; procedure, shortened: as §1
[18] = tested on: Mus musculus; assay: Percent increase of mean life span of treated groups relative to the mean of the untreated control groups in the subcutaneous Lewis Lung Carcinoma model at a dose of 1200-1500 (mg/kg)/day; format: functional; procedure, shortened: as §1
[19] = organism: Mus musculus; assay: Tumor weight inhibition against colon carcinoma 38
[20] = tested on: Mus musculus; assay: Proportion of survivors was determined on the 60th day at a dose of 500-600 mg/kg/day; format: functional; procedure, shortened: as §1
[21] = tested on: Mus musculus; assay: Ratio of mean tumor volume of treated groups to that of the mean of total untreated controls in the subcutaneous Lewis Lung Carcinoma model at a dose of 900-1000 mg/kg/day; format: functional; procedure, shortened: as §3
[22] = organism: Mus musculus; assay: Tumor weight inhibition against B16 melanoma cells
[23] = tested on: Mus musculus; assay: Average proportion of total treated mice without palpable tumors was determined in the subcutaneous Lewis Lung Carcinoma model at a dose of 900-1000 (mg/kg)/day; format: functional; procedure, shortened: as §4
[24] = organism: Mus musculus; assay: Increase in mean life span was measured against colon carcinoma 26; format: functional
Procedure, shortened: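 Colon carcinoma 26: 0.5 mL of 1% brei implanted sc or ip in groups of 10 CD2F1 mice. Drug given ip in sterile saline, 0.5 mL/mouse, at or below the maximally tolerated dose for the schedule. Mean life span excludes long-term tumor-free survivors. Animals held 60 days; Student's t test against untreated controls.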

[25] = tested on: Mus musculus; assay: Ratio of mean tumor volume of treated groups to that of the mean of total untreated controls in the subcutaneous Lewis Lung Carcinoma model at a dose of 1200-1500 mg/kg/day; format: functional; procedure, shortened: as §3
[26] = tested on: Mus musculus; assay: Average proportion of total treated mice without palpable tumors was determined in the subcutaneous Lewis Lung Carcinoma model at a dose of 62-75 (mg/kg)/day; format: functional; procedure, shortened: as §4
[27] = tested on: Mus musculus; assay: Ratio of mean tumor volume of treated groups to that of the mean of total untreated controls in the subcutaneous Lewis Lung Carcinoma model at a dose of 500-600 (mg/kg)/day; format: functional; procedure, shortened: as §3
[28] = tested on: Mus musculus; assay: Percent increase of mean life span of treated groups relative to the mean of the untreated control groups in the subcutaneous Lewis Lung Carcinoma model at a dose of 300-400 (mg/kg)/day; format: functional; procedure, shortened: as §1

In the case of `CC(c1ccccc1)C1C(=O)NC(=O)C1CCC(C(N)=O)C(CCC(CC(=O)O)C(N)=O)C(=O)O.N.N` (stereo not drawn), the Proportion of survivors [1] is reported as 0.03, the TWI [2] is reported as 14 and the ILS [3] is reported as 15%. It also gave a Proportion of survivors [4] of 0.09, a Proportion of survivors [5] of 0.13 and an ILS [6] of -28%. The ILS [7] was 27% and 23% and 20%, the ILS [8] was 3% and the T/C [9] was 0.1. The ILS [10] was 24%, the ILS [11] was 21% and 11% and the TWI [12] was 89. The ILS [13] was 6%, the Average proportion [14] was 0.27 and the TWI [15] was 21. For the same compound, the ILS [16] was 20%, the Proportion of survivors [17] was 0.21 and the ILS [18] was 24%. The TWI [19] was 44, the Proportion of survivors [20] was 0.12 and the T/C [21] was 0.17. It also gave a TWI [22] of 74, an Average proportion [23] of 0.47 and an ILS [24] of 22%. It also gave a T/C [25] of 0.16, an Average proportion [26] of 0.08 and a T/C [27] of 0.32. It also gave an ILS [28] of 17%.
